According to ChEMBL document CHEMBL1821556, “Structure-activity relationships of antitubercular nitroimidazoles. 3. Exploration of the linker and lipophilic tail of ((s)-2-nitro-6,7-dihydro-5H-imidazo[2,1-b][1,3]oxazin-6-yl)-(4-trifluoromethoxybenzyl)amine (6-amino PA-824)” (J Med Chem, 2011):
In brackets after ≈: the same amount, converted by molar mass.

tested on: Liver; assay: Intrinsic clearance in mouse liver microsome at 5 mg/kg, iv after 24 hrs by LC/MS/MS analysis; type: ADME; settings: microsomes

SMILES	CL
CN(Cc1ccc(OC(F)(F)F)cc1)[C@@H]1COc2nc([N+](=O)[O-])cn2C1	124.9 µL/min/mg
CCCN(Cc1ccc(OC(F)(F)F)cc1)[C@@H]1COc2nc([N+](=O)[O-])cn2C1	407 µL/min/mg
CC(C)N(Cc1ccc(OC(F)(F)F)cc1)[C@@H]1COc2nc([N+](=O)[O-])cn2C1	433 µL/min/mg
O=[N+]([O-])c1cn2c(n1)OC[C@@H](NCc1ccc(OC(F)(F)F)cc1Oc1ccccc1)C2	216.6 µL/min/mg
O=[N+]([O-])c1cn2c(n1)OC[C@@H](NCc1ccc(OC(F)(F)F)cc1OCC1CC1)C2	866.3 µL/min/mg
O=[N+]([O-])c1cn2c(n1)OC[C@@H](NCc1ccc(OC(F)(F)F)cc1OC1CC1)C2	150.7 µL/min/mg
O=[N+]([O-])c1cn2c(n1)OC[C@@H](NCc1ccc(OC(F)(F)F)cc1O)C2	96.9 µL/min/mg
O=[N+]([O-])c1cn2c(n1)OC[C@@H](NCc1ccc(OC(F)(F)F)cc1F)C2	95.6 µL/min/mg
O=[N+]([O-])c1cn2c(n1)OC[C@@H](NCc1ccc(OC(F)(F)F)cc1Cl)C2	69.7 µL/min/mg
O=[N+]([O-])c1cn2c(n1)OC[C@@H](NCc1ccc(OC(F)(F)F)c(F)c1)C2	58.7 µL/min/mg
O=[N+]([O-])c1cn2c(n1)OC[C@@H](NCc1ccc(OC(F)(F)F)c(Cl)c1)C2	103.4 µL/min/mg
O=[N+]([O-])c1cn2c(n1)OC[C@@H](NCc1ccc(OC(F)(F)F)c(Oc3ccccc3)c1)C2	149 µL/min/mg

tested on: Liver; assay: Half life in mouse liver microsome at 5 mg/kg, iv after 24 hrs by LC/MS/MS analysis; type: ADME; settings: microsomes

SMILES	t1/2
CN(Cc1ccc(OC(F)(F)F)cc1)[C@@H]1COc2nc([N+](=O)[O-])cn2C1	11 min
CCCN(Cc1ccc(OC(F)(F)F)cc1)[C@@H]1COc2nc([N+](=O)[O-])cn2C1	3.4 min
CC(C)N(Cc1ccc(OC(F)(F)F)cc1)[C@@H]1COc2nc([N+](=O)[O-])cn2C1	3.2 min
O=[N+]([O-])c1cn2c(n1)OC[C@@H](NCc1ccc(OC(F)(F)F)cc1Oc1ccccc1)C2	6.4 min
O=[N+]([O-])c1cn2c(n1)OC[C@@H](NCc1ccc(OC(F)(F)F)cc1OCC1CC1)C2	1.6 min
O=[N+]([O-])c1cn2c(n1)OC[C@@H](NCc1ccc(OC(F)(F)F)cc1OC1CC1)C2	9.2 min
O=[N+]([O-])c1cn2c(n1)OC[C@@H](NCc1ccc(OC(F)(F)F)cc1O)C2	14.3 min
O=[N+]([O-])c1cn2c(n1)OC[C@@H](NCc1ccc(OC(F)(F)F)cc1F)C2	14.5 min
O=[N+]([O-])c1cn2c(n1)OC[C@@H](NCc1ccc(OC(F)(F)F)cc1Cl)C2	19.9 min
O=[N+]([O-])c1cn2c(n1)OC[C@@H](NCc1ccc(OC(F)(F)F)c(F)c1)C2	23.6 min
O=[N+]([O-])c1cn2c(n1)OC[C@@H](NCc1ccc(OC(F)(F)F)c(Cl)c1)C2	13.4 min
O=[N+]([O-])c1cn2c(n1)OC[C@@H](NCc1ccc(OC(F)(F)F)c(Oc3ccccc3)c1)C2	9.3 min

tested on: Mycobacterium tuberculosis; assay: Antitubercular activity against Mycobacterium tuberculosis; type: functional; settings: not given
Summary of the method: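 Whole-cell assay against replicating Mtb, scored as MIC99 in μM. Run multiple times in two independent laboratories, with discrepant results repeated until concordant. Values are averages of multiple measurements ± SD.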

SMILES	MIC99
O=C(c1ccc(Cl)cc1)N(Cc1ccc(OC(F)(F)F)cc1)[C@@H]1COc2nc([N+](=O)[O-])cn2C1	1.3 µM (≈ 0.646 µg/mL)
O=CN(Cc1ccc(OC(F)(F)F)cc1)[C@@H]1COc2nc([N+](=O)[O-])cn2C1	0.79 µM (≈ 0.305 µg/mL)
CC(=O)N(Cc1ccc(OC(F)(F)F)cc1)[C@@H]1COc2nc([N+](=O)[O-])cn2C1	50 µM (≈ 20 µg/mL)
O=C(c1ccccc1)N(Cc1ccc(OC(F)(F)F)cc1)[C@@H]1COc2nc([N+](=O)[O-])cn2C1	8.8 µM (≈ 4.07 µg/mL)
O=C(c1ccccc1Cl)N(Cc1ccc(OC(F)(F)F)cc1)[C@@H]1COc2nc([N+](=O)[O-])cn2C1	5.6 µM (≈ 2.78 µg/mL)
O=C(c1cccc(Cl)c1)N(Cc1ccc(OC(F)(F)F)cc1)[C@@H]1COc2nc([N+](=O)[O-])cn2C1	7.5 µM (≈ 3.73 µg/mL)
CN(Cc1ccc(OC(F)(F)F)cc1)[C@@H]1COc2nc([N+](=O)[O-])cn2C1	0.15 µM (≈ 0.0558 µg/mL)
CCCN(Cc1ccc(OC(F)(F)F)cc1)[C@@H]1COc2nc([N+](=O)[O-])cn2C1	0.11 µM (≈ 0.044 µg/mL)
CC(C)N(Cc1ccc(OC(F)(F)F)cc1)[C@@H]1COc2nc([N+](=O)[O-])cn2C1	0.34 µM (≈ 0.136 µg/mL)
CCNC(=O)N(Cc1ccc(OC(F)(F)F)cc1)[C@@H]1COc2nc([N+](=O)[O-])cn2C1	17 µM (≈ 7.3 µg/mL)
O=[N+]([O-])c1cn2c(n1)OC[C@@H](NCc1ccc(OC(F)(F)F)cc1OCc1ccccc1)C2	0.24 µM (≈ 0.111 µg/mL)
COc1cc(OC(F)(F)F)ccc1CN[C@@H]1COc2nc([N+](=O)[O-])cn2C1	0.23 µM (≈ 0.0893 µg/mL)
O=[N+]([O-])c1cn2c(n1)OC[C@@H](NCc1ccc(OC(F)(F)F)cc1Oc1ccccc1)C2	0.06 µM (≈ 0.027 µg/mL)
O=[N+]([O-])c1cn2c(n1)OC[C@@H](NCc1ccc(OC(F)(F)F)cc1OCC1CC1)C2	0.1 µM (≈ 0.0428 µg/mL)
O=[N+]([O-])c1cn2c(n1)OC[C@@H](NCc1ccc(OC(F)(F)F)cc1OC1CC1)C2	0.06 µM (≈ 0.0249 µg/mL)
O=[N+]([O-])c1cn2c(n1)OC[C@@H](NCc1ccc(OC(F)(F)F)cc1O)C2	0.09 µM (≈ 0.0337 µg/mL)
O=[N+]([O-])c1cn2c(n1)OC[C@@H](NCc1ccc(OC(F)(F)F)cc1F)C2	0.12 µM (≈ 0.0452 µg/mL)
O=[N+]([O-])c1cn2c(n1)OC[C@@H](NCc1ccc(OC(F)(F)F)cc1Cl)C2	0.13 µM (≈ 0.0511 µg/mL)
O=[N+]([O-])c1cn2c(n1)OC[C@@H](NCc1ccc(OC(F)(F)F)c(F)c1)C2	0.12 µM (≈ 0.0452 µg/mL)
O=[N+]([O-])c1cn2c(n1)OC[C@@H](NCc1ccc(OC(F)(F)F)c(Cl)c1)C2	0.12 µM (≈ 0.0471 µg/mL)
O=[N+]([O-])c1cn2c(n1)OC[C@@H](NCc1ccc(OC(F)(F)F)c(Oc3ccccc3)c1)C2	0.14 µM (≈ 0.0631 µg/mL)

tested on: not listed separately; assay: Solubility of the compound at pH 6.8; type: physicochemical; settings: buffer

SMILES	solubility
CN(Cc1ccc(OC(F)(F)F)cc1)[C@@H]1COc2nc([N+](=O)[O-])cn2C1	10 µg/mL (≈ 26.9 µM)
CCCN(Cc1ccc(OC(F)(F)F)cc1)[C@@H]1COc2nc([N+](=O)[O-])cn2C1	< 2 µg/mL
CC(C)N(Cc1ccc(OC(F)(F)F)cc1)[C@@H]1COc2nc([N+](=O)[O-])cn2C1	< 2 µg/mL
O=[N+]([O-])c1cn2c(n1)OC[C@@H](NCc1ccc(OC(F)(F)F)cc1Oc1ccccc1)C2	3 µg/mL (≈ 6.66 µM)
O=[N+]([O-])c1cn2c(n1)OC[C@@H](NCc1ccc(OC(F)(F)F)cc1OCC1CC1)C2	6 µg/mL (≈ 14 µM)
O=[N+]([O-])c1cn2c(n1)OC[C@@H](NCc1ccc(OC(F)(F)F)cc1OC1CC1)C2	11 µg/mL (≈ 26.5 µM)
O=[N+]([O-])c1cn2c(n1)OC[C@@H](NCc1ccc(OC(F)(F)F)cc1O)C2	25 µg/mL (≈ 66.8 µM)
O=[N+]([O-])c1cn2c(n1)OC[C@@H](NCc1ccc(OC(F)(F)F)cc1F)C2	72 µg/mL (≈ 191 µM)
O=[N+]([O-])c1cn2c(n1)OC[C@@H](NCc1ccc(OC(F)(F)F)cc1Cl)C2	30 µg/mL (≈ 76.4 µM)

same assay, conditions: buffer, read-out: solubility

SMILES	solubility
O=[N+]([O-])c1cn2c(n1)OC[C@@H](NCc1ccc(OC(F)(F)F)c(Oc3ccccc3)c1)C2	< 2 µg/mL

tested on: Mycobacterium tuberculosis; assay: Bactericidal activity against Mycobacterium tuberculosis assessed as minimum concentration required for anaerobicidal activity; type: functional; settings: not given
Summary of the method: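 Minimum anaerobicidal concentration (μM) against non-replicating Mtb. Run multiple times in two independent laboratories, with discrepant results repeated until concordant. Values are averages of multiple measurements ± SD.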

SMILES	Activity
O=C(c1ccc(Cl)cc1)N(Cc1ccc(OC(F)(F)F)cc1)[C@@H]1COc2nc([N+](=O)[O-])cn2C1	7.8 µM
O=CN(Cc1ccc(OC(F)(F)F)cc1)[C@@H]1COc2nc([N+](=O)[O-])cn2C1	12.5 µM
CC(=O)N(Cc1ccc(OC(F)(F)F)cc1)[C@@H]1COc2nc([N+](=O)[O-])cn2C1	>50 µM
O=C(c1ccccc1)N(Cc1ccc(OC(F)(F)F)cc1)[C@@H]1COc2nc([N+](=O)[O-])cn2C1	>50 µM
O=C(c1ccccc1Cl)N(Cc1ccc(OC(F)(F)F)cc1)[C@@H]1COc2nc([N+](=O)[O-])cn2C1	>50 µM
O=C(c1cccc(Cl)c1)N(Cc1ccc(OC(F)(F)F)cc1)[C@@H]1COc2nc([N+](=O)[O-])cn2C1	21 µM
CN(Cc1ccc(OC(F)(F)F)cc1)[C@@H]1COc2nc([N+](=O)[O-])cn2C1	2.5 µM
CCCN(Cc1ccc(OC(F)(F)F)cc1)[C@@H]1COc2nc([N+](=O)[O-])cn2C1	3.8 µM
CC(C)N(Cc1ccc(OC(F)(F)F)cc1)[C@@H]1COc2nc([N+](=O)[O-])cn2C1	11 µM
CCNC(=O)N(Cc1ccc(OC(F)(F)F)cc1)[C@@H]1COc2nc([N+](=O)[O-])cn2C1	69 µM
O=[N+]([O-])c1cn2c(n1)OC[C@@H](NCc1ccc(OC(F)(F)F)cc1OCc1ccccc1)C2	7.5 µM
COc1cc(OC(F)(F)F)ccc1CN[C@@H]1COc2nc([N+](=O)[O-])cn2C1	5.2 µM
O=[N+]([O-])c1cn2c(n1)OC[C@@H](NCc1ccc(OC(F)(F)F)cc1Oc1ccccc1)C2	4.4 µM
O=[N+]([O-])c1cn2c(n1)OC[C@@H](NCc1ccc(OC(F)(F)F)cc1OCC1CC1)C2	4.2 µM
O=[N+]([O-])c1cn2c(n1)OC[C@@H](NCc1ccc(OC(F)(F)F)cc1OC1CC1)C2	2 µM
O=[N+]([O-])c1cn2c(n1)OC[C@@H](NCc1ccc(OC(F)(F)F)cc1O)C2	4.4 µM
O=[N+]([O-])c1cn2c(n1)OC[C@@H](NCc1ccc(OC(F)(F)F)cc1F)C2	2.5 µM
O=[N+]([O-])c1cn2c(n1)OC[C@@H](NCc1ccc(OC(F)(F)F)cc1Cl)C2	2.1 µM
O=[N+]([O-])c1cn2c(n1)OC[C@@H](NCc1ccc(OC(F)(F)F)c(F)c1)C2	4.2 µM
O=[N+]([O-])c1cn2c(n1)OC[C@@H](NCc1ccc(OC(F)(F)F)c(Cl)c1)C2	4.2 µM
O=[N+]([O-])c1cn2c(n1)OC[C@@H](NCc1ccc(OC(F)(F)F)c(Oc3ccccc3)c1)C2	3.9 µM

tested on: not listed separately; assay: Elimination half life in mouse at 5 mg/kg, iv by LC/MS/MS analysis; type: ADME, organism-based; design: dose 5 mg/kg, route intravenous; settings: in vivo, read-out: beta t1/2 (converted)
Summary of the method: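 Single intravenous dose of 5mg/kg, using the supernatant of a centrifuged formulation. Blood was sampled at time points from 1min to 24h after dosing. Plasma was extracted and analysed by LC/MS/MS. Pharmacokinetic parameters, including elimination half-life, came from non-compartmental analysis.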

SMILES	half-life
O=[N+]([O-])c1cn2c(n1)OC[C@@H](NCc1ccc(OC(F)(F)F)c(Cl)c1)C2	258 min
